According to ChEMBL document CHEMBL1641445, “Synthesis, antiprotozoal, antimicrobial, β-hematin inhibition, cytotoxicity and methemoglobin (MetHb) formation activities of bis(8-aminoquinolines)” (Bioorg Med Chem, 2011):
Values after ≈ are worked out from the molar mass of the structure shown. Active and inactive are the calls of the source. No cut-off for these calls is given here.

Key:
[1] = Hematotoxicity against RBC assessed as formation of methemoglobin at 20 ug/ml relative to control; format: cell-based; settings: erythrocyte
In short: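 Metabolism-linked methemoglobin toxicity in vitro. Percent MetHb formation was determined at 20 µg/mL of compound relative to vehicle control.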

Plasmodium falciparum [2] = assay: Antimalarial activity against chloroquine-sensitive Plasmodium falciparum D6 by LDH assay; format: functional, organism-based
In short: (§1)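 Antiplasmodial activity was measured in vitro against P. falciparum blood-stage cultures. Read-out was parasite lactate dehydrogenase (LDH) activity, with IC50 values expressed in µg/mL. The same protocol was used for the D6 and W2 strains.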

Plasmodium falciparum [3] = assay: Antimalarial activity against chloroquine-resistant Plasmodium falciparum W2 by LDH assay; format: functional, organism-based; in short: as §1
Vero = assay: Cytotoxicity against african green monkey Vero cells up to 10 ug/ml by neutral red assay; format: cell-based; settings: chlorocebus sabaeus
In short: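 Vero (monkey kidney) cells were exposed up to a highest concentration of 10 µg/mL. Viability was read by neutral red uptake.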

[4] = Inhibition of beta-hematin formation; format: functional
Leishmania donovani = assay: Antileishmanial activity against promastigotes of Leishmania donovani by alamar blue assay; format: functional, organism-based
Staphylococcus aureus = assay: Antibacterial activity against methicillin-resistant Staphylococcus aureus ATCC 43300 by CLSI method; format: functional, organism-based
In short: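 Broth dilution method (NCCLS M7-A5). […] MIC is the lowest concentration allowing no detectable growth. MBC is the lowest concentration killing the organism. Highest test concentration was 20 µg/mL.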

[5] = test system: Mycobacterium intracellulare; assay: Antibacterial activity against Mycobacterium intracellular ATCC 23068 at 20 ug/ml by CLSI method; format: functional, organism-based
Candida albicans = assay: Antifungal activity against Candida albicans ATCC 90028 at 20 ug/ml; format: functional, organism-based
Cryptococcus neoformans = assay: Antifungal activity against Cryptococcus neoformans ATCC 90113; format: functional, organism-based
[6] = Plasmodium falciparum, W2, read-out: IC50
[7] = Plasmodium falciparum, D6, read-out: IC50
[8] = Leishmania donovani, read-out: IC50

| SMILES | Methemoglobin formation [1] | IC50 (Plasmodium falciparum [2]) | IC50 (Plasmodium falciparum [3]; [6]) | Activity (Vero) | IC50 [4] | IC90 (Leishmania donovani) | IC90 (Leishmania donovani; Leishmania donovani) | IC50 (Plasmodium falciparum [2]; [7]) | IC50 (Leishmania donovani; [8]) | also measured |
| --- | --- | --- | --- | --- | --- | --- | --- | --- | --- | --- |
| COc1cc(NC(C)CCCNC(=O)c2cccc(C(=O)NCCCC(C)Nc3cc(OC)cc4ccc(C(C)(C)C)nc34)n2)c2nc(C(C)(C)C)ccc2c1.Cl (stereo unspecified) | 0.25% | Not Active | 4.5 µg/mL | Non-toxic | > 1000 µM | inactive | – | – | – | IC50 (Leishmania donovani): Not Active |
| C[C@@H]1[C@H](O)[C@@H](C)/C=C/C=C/C=C/C=C/C=C/C=C/C=C/[C@H](O[C@@H]2O[C@H](C)[C@@H](O)[C@H](N)[C@@H]2O)C[C@@H]2O[C@](O)(C[C@@H](O)C[C@@H](O)[C@H](O)CC[C@@H](O)C[C@@H](O)CC(=O)O[C@H]1C)C[C@H](O)[C@H]2C(=O)O [AMPHOTERICIN B] | – | – | – | – | – | – | 0.35 µg/mL (≈ 0.379 µM) | – | – | – |
| COc1cc(NC(C)CCCN)c2nc(C(C)(C)C)ccc2c1 (stereo unspecified) | – | – | – | – | 2.9 µM | – | – | – | – | – |
| COc1cc(NC(C)CCCNC(=O)NC(CCCCN)C(=O)NCCCC(C)Nc2cc(OC)cc3cccnc23)c2ncccc2c1.Cl (single isomer, unassigned) | 3.75% | – | 2.7 µg/mL | Non-toxic | 80 µM | – | > 40 µg/mL | 2.7 µg/mL | 18 µg/mL | – |
| COc1cc(NC(C)CCCNCC(=O)NCCCC(C)Nc2cc(OC)cc3cccnc23)c2ncccc2c1.Cl.Cl (stereo unspecified) | 20.3% | Not Active | – | Non-toxic | > 1000 µM | inactive | – | – | 20 µg/mL | IC50 (Plasmodium falciparum [3]): Not Active |
| COc1cc(NC(C)CCCNC(=O)NC(=O)NCCCC(C)Nc2cc(OC)cc3ccc(C(C)(C)C)nc23)c2nc(C(C)(C)C)ccc2c1.Cl.Cl (stereo unspecified) | 8.8% | Not Active | – | Non-toxic | > 1000 µM | – | > 40 µg/mL | – | 25 µg/mL | IC50 (Plasmodium falciparum [3]): Not Active |
| COc1cc(NC(C)CCCNC(=O)NC(CCCNC(=N)N)C(=O)NCCCC(C)Nc2cc(OC)cc3cccnc23)c2ncccc2c1.Cl (single isomer, unassigned; 39) | 5.5% | – | 1.5 µg/mL | Non-toxic | 88 µM | – | 36 µg/mL | 2.4 µg/mL | 19 µg/mL | IC50 (Staphylococcus aureus): 15 µg/mL; MBC (Staphylococcus aureus): 20 µg/mL; IC50 [5]: Not Active; IC50 (Candida albicans): Not Active; IC50 (Cryptococcus neoformans): 15 µg/mL; MFC (Cryptococcus neoformans): 20 µg/mL; MIC (Cryptococcus neoformans): 20 µg/mL |
| COc1cc(NC(C)CCCNC(=S)NCCCC(C)Nc2cc(OC)cc3ccc(C(C)(C)C)nc23)c2nc(C(C)(C)C)ccc2c1.Cl.Cl (stereo unspecified) | 0.75% | – | 2.3 µg/mL | Non-toxic | > 1000 µM | – | 31 µg/mL | 3 µg/mL | 9 µg/mL | – |
| C[C@@H]1CC[C@H]2[C@@H](C)C(=O)O[C@@H]3O[C@@]4(C)CC[C@@H]1[C@]32OO4 [ARTEMISININ] | – | – | – | – | – | – | – | 0.015 µg/mL (≈ 0.0531 µM) | – | – |
| COc1cc(NC(C)CCCNC(=O)c2cccc(C(=O)NCCCC(C)Nc3cc(OC)cc4cccnc34)n2)c2ncccc2c1.Cl (stereo unspecified) | 5.7% | – | 2.3 µg/mL | Non-toxic | 123 µM | inactive | – | – | 6.5 µg/mL | – |
| COc1cc(NC(C)CCCNC(=O)c2ccncc2C(=O)NCCCC(C)Nc2cc(OC)cc3cccnc23)c2ncccc2c1.Cl (stereo unspecified) | 3.55% | – | 1.7 µg/mL | Non-toxic | 108 µM | inactive | – | 3 µg/mL | – | IC50 (Leishmania donovani): Not Active |
| N=C(N)c1ccc(OCCCCCOc2ccc(C(=N)N)cc2)cc1 [PENTAMIDINE] | – | – | – | – | – | – | 3.8 µg/mL (≈ 11.2 µM) | – | – | – |
| COc1cc(NC(C)CCCNC(=O)C(=O)NCCCC(C)Nc2cc(OC)cc3cccnc23)c2ncccc2c1.Cl.Cl (stereo unspecified) | 6.45% | Not Active | – | Non-toxic | > 1000 µM | – | > 40 µg/mL | – | 15 µg/mL | IC50 (Plasmodium falciparum [3]): Not Active |
| COc1cc(NC(C)CCCNC(=O)c2cncc(C(=O)NCCCC(C)Nc3cc(OC)cc4ccc(C(C)(C)C)nc34)c2)c2nc(C(C)(C)C)ccc2c1.Cl (stereo unspecified) | 0.55% | – | – | Non-toxic | 120 µM | inactive | – | – | 19 µg/mL | – |
| COc1cc(NC(C)CCCNC(=O)NC(CCCN)C(=O)NCCCC(C)Nc2cc(OC)cc3cccnc23)c2ncccc2c1.Cl (single isomer, unassigned; 37) | 7.9% | – | 2 µg/mL | Non-toxic | 88 µM | – | 40 µg/mL | 2.8 µg/mL | 14 µg/mL | IC50 (Candida albicans): Not Active; IC50 (Cryptococcus neoformans): 15 µg/mL; MFC (Cryptococcus neoformans): 20 µg/mL; MIC (Cryptococcus neoformans): 20 µg/mL |
| COc1cc(NC(C)CCCNC(=O)c2cncc(C(=O)NCCCC(C)Nc3cc(OC)cc4cccnc34)c2)c2ncccc2c1.Cl (stereo unspecified) | 5.5% | – | 3 µg/mL | Non-toxic | 110 µM | inactive | – | 3.3 µg/mL | 18 µg/mL | – |
| COc1cc(NC(C)CCCNC(=O)NC(CCCN)C(=O)NCCCC(C)Nc2cc(OC)cc3cccnc23)c2ncccc2c1.Cl (single isomer, unassigned; 40) | 6.1% | – | 2.8 µg/mL | Non-toxic | 154 µM | – | 39 µg/mL | 4.2 µg/mL | 18 µg/mL | IC50 (Staphylococcus aureus): 10 µg/mL; MIC (Staphylococcus aureus): 20 µg/mL; IC50 [5]: Not Active; IC50 (Candida albicans): Not Active; IC50 (Cryptococcus neoformans): 7 µg/mL |
| COc1cc(NC(C)CCCNSC(=O)NCCCC(C)Nc2cc(OC)cc3cccnc23)c2ncccc2c1.Cl.Cl (stereo unspecified) | 10.9% | Not Active | 4.76 µg/mL | Non-toxic | 153 µM | – | 38 µg/mL | – | 20 µg/mL | – |
| COc1cc(NC(C)CCCNC(=O)c2ccncc2C(=O)NCCCC(C)Nc2cc(OC)cc3ccc(C(C)(C)C)nc23)c2nc(C(C)(C)C)ccc2c1.Cl (stereo unspecified) | 1.2% | – | 0.87 µg/mL | Non-toxic | 70 µM | – | 31 µg/mL | 1.5 µg/mL | 16 µg/mL | IC50 (Staphylococcus aureus): 15 µg/mL; MBC (Staphylococcus aureus): 20 µg/mL; MIC (Staphylococcus aureus): 20 µg/mL; IC50 [5]: Not Active; MBC [5]: inactive; MIC [5]: inactive |
| COc1cc(NC(C)CCCNC(=O)N[C@@H](CCCCN)C(=O)NCCCC(C)Nc2cc(OC)cc3ccc(C(C)(C)C)nc23)c2nc(C(C)(C)C)ccc2c1.Cl (stereo partly specified) | 1.1% | Not Active | – | Non-toxic | > 1000 µM | – | 38 µg/mL | – | 19 µg/mL | IC50 (Plasmodium falciparum [3]): Not Active; IC50 (Staphylococcus aureus): 8 µg/mL; MBC (Staphylococcus aureus): 20 µg/mL; MIC (Staphylococcus aureus): 20 µg/mL; IC50 [5]: Not Active; MBC [5]: inactive; MIC [5]: inactive |
